Compound activity from PubChem BioAssay.
CHT block: inhibitors of human choline transporter CHT | High affinity choline transporter 1 (Homo sapiens), Q9GZV3 | CHT-expressing cells, membrane potential dye, choline response; hits give low values | B-score at 10 µM | actives 0.86% (n = 310,000);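 active means B-score over 3 SD under the library average, and starting fluorescence ratio not unusually high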;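 further: choline stimulus applied at its EC90 after an EC20 pre-addition; B-score computed on integrated fluorescence ratio after choline addition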
Target sequence (Q9GZV3 whole entry, looked up): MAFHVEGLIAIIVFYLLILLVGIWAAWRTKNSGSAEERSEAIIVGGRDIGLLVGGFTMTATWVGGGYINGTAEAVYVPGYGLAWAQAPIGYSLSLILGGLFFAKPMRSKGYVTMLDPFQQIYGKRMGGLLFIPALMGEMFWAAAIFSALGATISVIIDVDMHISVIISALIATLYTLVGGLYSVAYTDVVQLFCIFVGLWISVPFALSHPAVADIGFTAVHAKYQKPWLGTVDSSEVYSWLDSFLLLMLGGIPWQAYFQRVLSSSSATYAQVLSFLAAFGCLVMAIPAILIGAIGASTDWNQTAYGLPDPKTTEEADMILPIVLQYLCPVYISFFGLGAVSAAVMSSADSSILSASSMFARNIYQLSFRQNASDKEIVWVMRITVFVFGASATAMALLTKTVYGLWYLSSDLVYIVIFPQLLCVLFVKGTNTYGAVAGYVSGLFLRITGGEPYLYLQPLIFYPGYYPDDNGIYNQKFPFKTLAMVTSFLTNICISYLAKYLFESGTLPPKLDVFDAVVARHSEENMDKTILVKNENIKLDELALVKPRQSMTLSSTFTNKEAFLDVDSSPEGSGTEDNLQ
T cruzi repl: inhibitors of intracellular T. cruzi growth, primary screen, luminescence, NIH3T3 host cells; T. cruzi beta-gal in NIH3T3, 90 h; inhibition, % (no concentration beside the values); actives 1.4% (n = 300,000);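 active means mean inhibition across valid replicates above about 55%, limit read from the data; inconclusive means mean below that limit but half or more replicates reach it; inactive means mean below it, under half of replicates reach it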;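 further: signal also drops with host cell toxicity which is not excluded here; 0% = plate median of DMSO wells and 100% = zero luminescence signal; higher percent means less beta-gal luminescence so fewer parasites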
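System: Mouse NIH/3T3 fibroblasts infected with β-gal-expressing T. cruzi Tulahuen C4 | Quantity: NIH/3T3 cells, 5,000 per well | Reagent: 5000 reporter trypomastigotes per well | Dosing: Compound pinned at 50 nL/well, DMSO | Schedule: 3 h host attachment, then at least 90 h co-culture | Detection: GalScreen luminescence, 60 min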
PolyA inh: polyadenylation inhibitors in yeast reporter cells, primary screen, luminescence, S. cerevisiae. S. cerevisiae SKY197-pL101 polyadenylation reporter, beta-gal luminescence; efflux-impaired pdr1/pdr3 knockout yeast; score 100 = 6 SD above DMSO. activity score, % at 12 µM. actives 0.02% (n = 300,000). AID 1875, 2009;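 active means lowest replicate activity score at least 50, where 100 means six control SD above control mean; inconclusive means lowest score under 50 but half or more replicates reach 50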;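 further: yeast exposed to compound for 9 h at 30 °C; higher score means more reporter readthrough which indicates perturbed polyadenylation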
CHT allo act: CHT positive allosteric modulators, primary screen, cell-based, membrane potential dye, choline EC20; actives 0.49% (n = 310,000); B-score at 10 µM; CHT-expressing cells; hits give high values; LV-AA mutant CHT in HEK293 cells;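 active means initial fluorescence not abnormally high and integrated response B-score, plate-corrected, over 3 SD above library mean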
CHT inh conf: CHT inhibitors, confirmation, cell-based, membrane potential dye, duplicate | actives 70% (n = 2,400) | shares compounds with CHT block | CHT activity remaining % of control (hits give low values), % at 10 µM | AID 493221, 2011 | CHT-expressing cells, choline membrane potential dye; LV-to-AA substituted CHT, HEK293 cells;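 active means choline transporter activity left, mean of duplicates at 10 µM, below buffer-only control mean minus 3 SD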;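 further: depolarization triggered by choline at its EC90 following an EC20 pre-addition; 0% = hemicholinium-3 full block and 100% = buffer-only control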
HEK293 MPD ctr: membrane potential effects in parental HEK293, counter-screen for CHT inhibitor project, cell-based, membrane potential dye; shares compounds with CHT block; choline response; active = decrease or increase beyond buffer ±3SD; membrane potential ratio readout (active if shifted either direction beyond buffer ±3SD; no single direction) at 10 µM; actives 4% (n = 2,400);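 further: parental cells lack the transporter so any hit is non-specific; ratio is peak minus trough fluorescence over baseline after EC90 choline challenge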
* marks the source's active call; other numbers are inactive results; i = inactive; ? = inconclusive; / = not tested or not shown. The list is not random: actives were taken first. Their share in the collection is about 2.6%.

SMILES | CHT block | T cruzi repl | PolyA inh | CHT allo act | CHT inh conf | HEK293 MPD ctr
O=C(CSc1nc2ccccc2o1)N1N=C(c2cccs2)CC1c1ccc(F)cc1 (stereo not given) | i | 40.2 | 2.9 | i | / | /
CCc1cc(C(=O)OC)c(NC(=O)CSc2nccn2C)s1 | i | 5.2 | 8.8 | i | / | /
COc1ccc(N2CCN(C(=O)CSc3nc(C)cs3)CC2)cc1 | i | -7.2 | -1.7 | i | / | /
Cc1c(NC(=S)NC(=O)c2ccc(COc3ccccc3)cc2)cccc1C(=O)O | -6.27* | -12.3 | -12.6 | i | i | i
CCCc1nc(NCCO)c(C#N)c2c1CCCC2 | -8.02* | 4.9 | -7.8 | i | i | i
COc1ccc(C(=O)NC2CCCCC2)cc1OC1CCN(C(C)C)CC1 | -7.74* | 6.0 | 27.3 | i | 9.8%* | i
O=C(O)c1cc([N+](=O)[O-])cc([N+](=O)[O-])c1N1CCN(c2cccc(C(F)(F)F)c2)CC1 | -5.27* | -1.1 | 1.6 | i | i | i
CCC(=O)Nc1cc2nn(-c3ccc(OC)cc3)nc2cc1C | -6.63* | -3.8 | 10.1 | i | i | i
O=C(NCc1ccccc1F)C(=O)NCC1CCCN1S(=O)(=O)c1cccs1 (stereo not given) | i | 10.3 | -26.1 | i | / | /
CC(=O)c1ccccc1C(=O)N1CCCC(CCC(=O)N2CCN(c3ccccn3)CC2)C1 (stereo not given) | i | 9.1 | -7.2 | i | / | /
COc1ccc(C(=O)NC(C)Cc2cnccn2)cc1OC1CCN(C(C)C)CC1 (stereo not given) | -6.97* | -6.5 | 3.8 | i | 27.7%* | i
O=C(CCC(=O)N1CCc2ccccc2C1)NCCc1ccc(Cl)cc1 | i | 1.5 | -13.1 | i | / | /
C=CCn1c(SC2CCOC2=O)nc2scc(C3CC3)c2c1=O (stereo not given) | -5.71* | -6.6 | -8.1 | i | 47.2%* | i
O=C1NC(=O)/C(=C\c2ccc(O)cc2O)S1 | i | -5.0 | 5.3 | i | / | /
COc1ccc(C2=Nn3c(nnc3-c3ccccc3)SC2)cc1OC | i | -12.7 | -2.1 | i | / | /
Cc1ccc(C(=O)N2CCN(c3ccccc3)CC2)cc1S(=O)(=O)N1CCCC1 | -9.52* | 11.9 | 10.6 | i | 55.4%* | i
COc1ccc(S(=O)(=O)N2CCN(C(=O)Nc3ccccc3OC)CC2)cc1 | i | -5.4 | 17.7 | i | / | /
CCCc1ccc(C(=O)NNc2ccccc2F)cc1 | i | 7.0 | 1.4 | i | / | /
CCOc1ncccc1C(=O)Nc1ccc2nc(C)sc2c1 | i | 2.1 | -0.2 | i | / | /
Cc1cc(/C=N/NC(N)=O)c(C)c(CO)c1 | i | -4.0 | -8.0 | i | / | /
COc1ccc(N(C)C(=O)c2cn(C)c(=O)c3cc(OC)c(OC)cc23)cc1 | i | -20.5 | 8.2 | i | / | /
COc1ccccc1CNC(=O)CCC(=O)N1Cc2cccc(OC)c2Oc2ncccc21 | i | -2.7 | 10.6 | i | / | /
COc1ccc(N2CCN(c3ncnc4scc(-c5ccc(F)cc5)c34)CC2)cc1 | i | 23.1 | -8.5 | i | / | /
O=C(c1ccc(Cl)c(S(=O)(=O)N2CCCC2)c1)N1CCN(c2ccccc2)CC1 | -6.02* | 4.5 | 22.7 | i | 42.3%* | i
COc1ccc(S(=O)(=O)NNc2nc(C)cc(C)n2)cc1Br | i | -3.1 | 23.0 | i | / | /
SMILES | CHT block | T cruzi repl | PolyA inh | CHT allo act | CHT inh conf | HEK293 MPD ctr
CCCN1CCN(C(=O)C(C)n2nc(C)c3sc4ccccc4c3c2=O)CC1 (stereo not given) | i | 2.4 | 15.1 | i | / | /
COCC(C)n1c(SCC(=O)N2CCc3ccccc3C2)nc2ccccc2c1=O (stereo not given) | i | 11.6 | -8.6 | i | / | /
CC(C)c1ccc(/C=N/n2c(-c3ccccc3)n[nH]c2=S)cc1 | i | 18.7 | 11.4 | i | / | /
O=C(Cn1nnc(-c2ccc([N+](=O)[O-])cc2)n1)NNC(=O)c1ccccc1 | i | 6.9 | -16.7 | i | / | /
Cc1nn(-c2ccccc2)c2[nH]c(=O)cc(C(F)(F)F)c12 | -5.18* | -3.4 | 12.2 | i | 36.6%* | i
Cc1ccc(C)c(NC(=O)c2cccc(Oc3ccc([N+](=O)[O-])cc3Cl)c2)c1 | -7.15* | 55.2* | 17.1 | i | 49.3%* | i
CC1CCCCC1NC(=O)Cn1nnc(-c2ccc(Cl)cc2)n1 (stereo not given) | -6.29* | -11.0 | 3.2 | i | 66.2%* | i
O=C(CCN1C(=O)/C(=C/c2ccccc2)SC1=S)N1CCCCCC1 | i | -5.2 | -4.6 | i | / | /
O=C(N/N=C/c1ccsc1)c1c[nH]c2ccccc12 | -7.02* | 8.1 | -8.9 | i | 69.0%* | i
Cc1c(CCC(=O)NCCCn2ccnc2)c(=O)oc2c(C)c3occ(C(C)(C)C)c3cc12 | -5.46* | 43.0 | -8.2 | i | 28.8%* | i
NS(=O)(=O)c1cccc(NC(=O)CSc2nnc(C3CC3)n2Cc2ccccc2)c1 | -5.93* | 6.1 | 0.0 | i | i | i
Cc1ncoc1C(=O)Nc1ccc(Oc2ccccc2)cc1 | -5.96* | -17.3 | -23.9 | i | 56.9%* | i
CC1=NN(c2ccccc2)C(=O)/C1=C/c1ccc(-c2ccc(C)c(C(=O)O)c2)o1 | -6.17* | 5.9 | -24.9 | i | 42.1%* | i
CCOC(=O)Cc1csc(NS(=O)(=O)c2ccc3c4c(cccc24)C(=O)N3CC)n1 | -4.98* | / | 16.9 | i | 46.2%* | i
CCOCCn1c(CN2CCN(c3ccc(F)cc3)CC2)nc2c1c(=O)n(C)c(=O)n2C | -17.5* | -12.3 | -1.2 | i | 10.0%* | i
COc1ccc(C(=O)NC(C)CCn2cccn2)cc1OC1CCN(C(C)C)CC1 (stereo not given) | -9.75* | -4.4 | -10.7 | i | 13.3%* | i
Oc1c(Br)cc(Br)cc1C=Nc1ccc2c(c1)OCCO2 | -5.35* | 24.3 | -57.3 | i | i | i
C=CCN(C(=O)c1ccc2snnc2c1)c1ccccc1 | i | 1.0 | 10.8 | i | / | /
C/C(=C\C(=O)c1ccc(Cl)cc1)Nc1ccc(N2CCOCC2)cc1 | i | 25.9 | -7.4 | i | / | /
Cc1ccc(C)[n+](CC(=O)c2ccc(-c3ccccc3)cc2)c1 | -4.95* | 23.7 | -12.0 | i | 25.0%* | i
O=C1c2ccccc2C(=O)c2c(Nc3ccc(CCO)cc3)ccc(O)c21 | -7.41* | -1.2 | -17.6 | i | 66.8%* | i
CNc1cc(Cl)nc(SC)n1 | -11.7* | -5.7 | 13.2 | i | -0.4%* | i
